# Results as given in article PMC3037477 (Investigational New Drugs, 2009).
# Columns and labels:
# [1] = LC-MS/MS detection of ETC and ETC-nucleotides in tumor and liver tissue; format: in vivo, NMRI:nu/nu female mice; conditions: 2 h after administration
# Summary of the method: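 Subcutaneous HT-29 xenografts were grown in female NMRI nude mice. Tumour and liver were taken 2 h after prodrug administration. ETC and its nucleotides were quantified by LC-MS/MS in MRM mode (transition 268.2/112.2).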
# [2] = tested on: HT-29 xenograft; experiment: In vivo antitumor effect in human HT-29 xenograft model; set-up: species or system NMRI:nu/nu female mice; conditions: or., 40 mg/kg/inj
# Summary of the method: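 5-FU-resistant human HT-29 colon carcinoma cells were implanted subcutaneously in female nude mice. Dosing began at palpable tumour size on a q4dx3 schedule. Tumour volumes of treated mice (T) were compared with PBS-treated controls (C). Animals were killed once tumours exceeded 1 cm3.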
# [3] = In vivo toxicity in HT-29 xenograft mice; set-up: species or system NMRI:nu/nu female mice; conditions: i.v. and oral treatment
# [4] = HPLC analysis of extracellular cleavage of prodrugs to nucleosides in the medium; format: in vitro ADME; conditions: after 24 h incubation with 100 µM prodrug
# Summary of the method: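 Cells were exposed to prodrug for 24 h. Medium above the cells was sampled after centrifugation, deproteinized with TCA and neutralized, then analysed by HPLC-UV for parent drug, FdUrd and ETC. Means of 3–5 independent experiments ± SEM.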
# [5] = biological target: thymidylate synthase (TS) in intact FM3A/0 cells (Mus musculus, UniProt P07607); experiment: TS in situ activity assay; format: cell-based, murine; conditions: 24 h exposure to 0.5 µM
# Sequence of thymidylate synthase (TS) in intact FM3A/0 cells (P07607 whole entry): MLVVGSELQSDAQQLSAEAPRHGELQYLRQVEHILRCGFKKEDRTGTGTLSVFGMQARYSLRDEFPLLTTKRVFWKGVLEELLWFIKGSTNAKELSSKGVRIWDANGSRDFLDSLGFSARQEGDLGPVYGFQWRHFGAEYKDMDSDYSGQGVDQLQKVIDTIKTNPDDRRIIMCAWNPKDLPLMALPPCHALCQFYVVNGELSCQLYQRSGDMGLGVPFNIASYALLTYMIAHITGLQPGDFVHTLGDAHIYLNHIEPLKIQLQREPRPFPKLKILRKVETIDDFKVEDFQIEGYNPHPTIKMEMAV
SMILES,ETC and ETC-nucleotide accumulation in liver tissue [1],ETC-nucleoside and ETC-nucleotide accumulation in tumor tissue ([1]; HT-29 xenograft),Evaluation (in vivo activity) [2],haematological side effects [3],parent drug still present in the medium [4],inhibition of thymidylate synthase (TS) in situ [5]
"C#C[C@@]1(O)[C@@H](COP(=O)(O)OC[C@H]2O[C@@H](n3cc(F)c(=O)[nH]c3=O)C[C@@H]2O)O[C@@H](n2ccc(N)nc2=O)[C@@H]1O [ETC-FdUrd, 3′-C-Ethynylcytidylyl-(5′➔5′)-5-fluoro-2′-deoxyuridine]",accumulated in the liver tissue,accumulated to a high extent in the tumor tissue,orally active,did not result in any haematological side effects,More than 60%,
"O=c1[nH]c(=O)n([C@H]2C[C@H](O)[C@@H](CO)O2)cc1F [FdUrd, 5-fluoro-2′-deoxyuridine]",,,,,,inhibited almost completely
